Screening results deposited in PubChem BioAssay by Sanford-Burnham Center for Chemical Genomics.
TRAIL sens C8: caspase-8 TRAIL sensitization; NB7+C8 cells + TRAIL, ATPlite viability luminescence; actives 1% (n = 360,000); AID 624354; inhibition (viability loss, TRAIL sensitization), % at 10 µM;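 active = compounds causing at least 50% loss of cell viability in the single-dose screen, relative to plate controls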
PPC-1+TRAIL kill: compounds killing PPC-1 cancer cells with TRAIL present (potentiator screen, no TRAIL-free arm); PPC-1 cells + TRAIL, ATPLite viability luminescence; cell killing (% activity), % at 4 µM or 5 µM; actives 0.41% (n = 220,000);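 active = cell killing above 50% in the first pass at 4 µM, then a duplicate retest at 5 µM averaging 50% or more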;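 note: plate controls were cells with TRAIL plus DMSO for no effect and medium-only wells lacking cells for full effect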
FLuc inh counter: Photinus pyralis luciferase inhibition counter-screen | P08659 | inhibition, % at 10 µM | actives 1.5% (n = 200,000) | ATPLite firefly luciferase biochemical luminescence, 10 min | AID 1006;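 active = inhibition above about 50% when tested at 10 µM, limit read from the data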
Target sequence (P08659 whole entry, looked up): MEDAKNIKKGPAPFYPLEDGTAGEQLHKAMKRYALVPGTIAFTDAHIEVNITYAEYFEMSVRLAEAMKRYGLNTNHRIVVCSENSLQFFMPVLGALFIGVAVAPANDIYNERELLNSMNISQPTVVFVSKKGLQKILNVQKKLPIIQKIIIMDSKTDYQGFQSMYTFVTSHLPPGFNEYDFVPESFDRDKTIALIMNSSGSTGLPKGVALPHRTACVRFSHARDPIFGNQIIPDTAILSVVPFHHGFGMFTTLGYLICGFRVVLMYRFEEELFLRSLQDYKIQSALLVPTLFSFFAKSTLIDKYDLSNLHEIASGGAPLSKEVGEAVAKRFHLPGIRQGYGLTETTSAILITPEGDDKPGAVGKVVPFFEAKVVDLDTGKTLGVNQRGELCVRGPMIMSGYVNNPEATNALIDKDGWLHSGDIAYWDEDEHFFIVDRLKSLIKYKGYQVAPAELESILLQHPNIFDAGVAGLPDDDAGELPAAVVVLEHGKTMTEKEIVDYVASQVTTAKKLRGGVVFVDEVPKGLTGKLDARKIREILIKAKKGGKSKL
FLuc act counter: firefly luciferase counter-screen for stimulation assays; activation factor at 10 µM; ATPlite luciferase biochemical, luminescence, 10 min; 0 = ATP-free wells, 1 = DMSO control; AID 1027; 200,000 tested, under 10 active; P08659;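 active = luciferase activation factor, scaled between plate controls, of at least 2 with compound at 10 µM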
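Material: Luciferase/luciferin reagent mix; Doses: test compounds dosed from 2 mM stocks in 100% DMSO; Schedule: 10 min incubation after luciferase reagent addition, room temperature; Measured by: luminescence from luciferase reaction; Read-out: luminescence gain marking luciferase activators.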
Active calls of the source: *; x = no result given. Shown are actives, neighbours in structure and some others; about 1.5% of the full set was active somewhere.

SMILES	TRAIL sens C8	PPC-1+TRAIL kill	FLuc inh counter	FLuc act counter
O=C(O)c1ccc(NC2=C(Cl)C(=O)c3ccccc3C2=O)cc1	22	25	x	x
O=C(O)CSCC(=O)N1CCCCC1	-2	1	-5	1.1
CCC(COC)Oc1cc(NCc2ccccc2)c2ncn(C(C)C)c2c1 (centres undefined)	58*	x	x	x
COc1ccc(/C=C(\C#N)C(=O)OCC(=O)NC(C)c2ccccc2)cc1 (centres undefined)	-5	0	-9	1.1
CCCC(=O)Nc1nc2ccc(NC(=O)c3ccccc3F)cc2s1	-10	-2	-4	1
COC(=O)C(=C/C=C/N1CCOCC1)C(=O)OC	x	-3	x	x
Nc1nc(N)c2c(ccc3c2ccn3Cc2cccc([N+](=O)[O-])c2)n1	97*	x	x	x
CCCCc1ccc(-c2ccc(Br)cc2O)nc1	22	28	42	0.6
Cc1ccc(NCc2nnc(SCC(=O)O)n2-c2ccc(C)cc2)cc1	-8	x	82*	0.2
O=C(Cn1ncc(Cl)c(Cl)c1=O)Nc1ccc2c(c1)OCO2	94*	x	x	x
CC(C)n1cnc2cc(NCc3nc4ccccc4n3C)ccc21	32	35	54*	0.5
O=C(c1cc(-c2ccco2)on1)N1CCOCC1	-7	18	-4	1
Cc1ccc(NC(=O)c2sc3ccccc3c2Cl)nc1	70*	40	80*	0.2
Cc1cc(C)cc(NC(=O)COC(=O)CCc2ccc(S(=O)(=O)N3CCOCC3)cc2)c1	2	12	-4	1
Cc1ccc(O)c(C(=O)/C=C/c2ccc3c(c2)OCCCO3)c1	16	42	33	0.7
COc1cccc2c1nc(C)c1cc(C)oc12	-6	24	8	0.9
Cc1ccnc(NC(=O)c2oc3ccccc3c2C)c1	66*	x	x	x
CCN(CC(=O)N1CCOCC1)S(=O)(=O)c1ccc2ccccc2c1	-1	x	x	x
O=C(C[C@@H]1CC[C@@H]2[C@H](COC[C@H](O)CN2Cc2cccc(C(F)(F)F)c2)O1)NCc1ccc(Cl)cc1	5	x	x	x
O=C(/C=C/c1cccc(F)c1)OCC(=O)N1CCCc2ccccc21	-9	x	x	x
CC(C)c1ccc(N(CC(=O)N/N=C/c2ccc(OC3CSC3)cc2)S(=O)(=O)c2ccccc2)cc1	0	13	-8	1.1
Cc1c(C(=O)N2CCOCC2)sc(NC(=O)c2ccc([N+](=O)[O-])cc2)c1C#N	2	x	x	x
COc1cccc2sc3ccc(C#CC4(O)CCCCC4)cc3c(=O)c12	54*	x	x	x
CCc1ccc(Nc2nnc(SCC(=O)Nc3ccc(C(=O)O)cc3)s2)cc1	59*	42	x	x
CC(C)Oc1cccc(-c2cc(C(=O)N3CCN(c4ncccn4)CC3)c3ccccc3n2)c1	48	27	39	0.6
SMILES	TRAIL sens C8	PPC-1+TRAIL kill	FLuc inh counter	FLuc act counter
CC1(Cc2ccc(OC(F)(F)F)cc2)C(=O)Nc2ccc(S(=O)(=O)NC3CCCCC3)cc21 (centres undefined)	64*	x	x	x
COc1ccc2c(c1)CC/C2=N\OC(=O)c1cccc(C)c1	47	2	78*	0.2
CCN(CC(=O)Nc1ccccc1C(F)(F)F)C(=O)CCc1nc2ccccc2c(=O)[nH]1	-11	x	x	x
C/C(=N\NC(=O)c1cc(O)ccc1O)c1cccc(NC(=O)c2ccc(Cl)cc2)c1	58*	x	x	x
COc1cccc(/C=N/Nc2nc3ccccc3n3cnnc23)c1O	54*	34	37	0.6
CC(C)c1ccc(C(=O)NC2=NCCS2)cc1	70*	46	84*	0.2
Cc1c(Cl)cccc1-n1c(SCC(=O)N(C)Cc2ccccc2)nnc1-c1ccncc1	-7	0	-5	1.1
Cc1cccc(N(C(=O)C(F)(F)F)C(C(=O)NC2CCCCC2)c2cccs2)c1 (centres undefined)	-3	22	-5	1
COc1ccc(C(=O)c2no[n+]([O-])c2C(=O)c2ccc(OC)cc2)cc1	93*	19	-8	1.1
Cc1cc(C(=O)COC(=O)C2=NNC(=O)CC2)c(C)n1-c1ccccc1	-2	45	64*	0.4
COc1ccc(S(=O)(=O)N2CCC(C(=O)N[C@@H](C)C(=O)N3CCCC3)CC2)cc1	-7	x	x	x
CN(C)c1ccc(N=Nc2ccc(C(=O)O)cc2)cc1	51*	x	x	x
O=C(N/N=C/C(Cl)=C\c1ccccc1)c1cnccn1	24	15	46	0.5
CCOc1ccc(/C=C/C(=O)c2c(O)cc(C)oc2=O)cc1	66*	x	x	x
CN1/C(=C\C(=O)c2cccnc2)C(C)(C)c2ccccc21	-10	-4	-2	1
O=C(Nc1ccccc1)c1cn2ccccc2n1	58*	48	x	x
CC(=O)Nc1ccc(NC(=O)C(C)Oc2ccccc2F)cc1 (centres undefined)	-15	17	-7	1.1
c1ccc2[nH]c(NN=C3CCCCCC3)nc2c1	16	20	82*	0.2
O=C(Nc1cccc(-c2ccc(N3CCOCC3)nn2)c1)c1cccc(Cl)c1	25	x	x	x
Cc1ccc(S(=O)(=O)Nc2ccc(-c3cn4ccc(C)cc4n3)cc2)cc1	6	-18	2	1
CCOC(=O)N1CCN(C(=S)NC(=O)c2cncc(Br)c2)CC1	-19	22	-4	1
CC(=O)Nc1ccc(NC(=O)CSc2nnc(NC(=O)c3cccc(F)c3)s2)cc1	53*	x	x	x
COc1ccc2[nH]c3c(NCCC4=CCCCC4)ncnc3c2c1	54*	x	0	1
CN(CC(=O)Nc1ccc(Cl)c(Cl)c1)C1CCCCC1	5	x	x	x
CCOC(=O)C(C(=O)OCC)c1cc(Br)c2noc3c2c1C(=O)c1ccccc1-3	93*	37	0	1
SMILES	TRAIL sens C8	PPC-1+TRAIL kill	FLuc inh counter	FLuc act counter
CCc1ccc(Nc2nnc(SCC(=O)Nc3cccc(S(=O)(=O)NC4=NCCCCC4)c3)s2)cc1	64*	51*	82*	0.2
COn1c(-c2ccccc2)nc2ccc(Cl)cc21	0	0	20	0.8
C=CCN(CC=C)c1cnn(-c2nc3ccccc3[nH]2)c(=O)c1Cl	66*	16	51*	0.5
Cc1csc(NC(=O)c2oc3ccccc3c2C)n1	14	x	x	x
CCCCCCCCCCCCC/C=C/[C@@H](O)[C@@H](N)CO	71*	x	x	x
Cn1/c(=N/N=C/c2ccccn2)sc2ccccc21	21	22	59*	0.4
CCn1cc(CCC(=O)NC(C)c2ccccc2)c2ccccc21 (centres undefined)	3	x	x	x
Cc1cc(C)c(NC(=S)NC(=O)c2ccccc2)cc1C	7	x	x	x
Cc1ccc(NC(=O)c2ccc3nc[nH]c3c2)c(O)c1	5	31	50*	0.5
N#Cc1c(NC(=O)c2ccccc2)sc2c1CCCCC2	53*	36	55*	0.4
Cc1nnc(SCC(=O)Nc2cc(-c3cc(C)c(C)cc3C)nn2-c2ccccc2)s1	-4	26	-6	1.1
c1cnc2ccc(-c3ccc4ncccc4c3)cc2c1	33	x	x	x
